Source: article PMC5648736 (Clinical Pharmacokinetics, 2017)
Where two headings read alike, the source gives them in different places. Marks after values point to notes of the source that are not given here.

How the values were obtained:
[1] = Safety of initial single dose semaglutide 10 µg/kg; assay type: in vivo, human
Summary of the method: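 Initial cohort received a single weight-based dose, with ESRD subjects dosed 1–24 h after haemodialysis. Safety was judged from reported AEs, serious AEs, and gastrointestinal frequency and severity. Hypoglycaemia was classed as major, minor or symptoms-only by ability to self-treat and a 3.1 mmol/L plasma glucose cut-off. This cohort was evaluated for safety only and excluded from pharmacokinetic analysis.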

[2] = assay type: in vivo, human; conditions: for AUC∞ estimated ratio (95% CI): unadjusted ANCOVA; for C max estimated ratio (90% CI): unadjusted; for t ½: geometric mean (CV%)
[3] = Safety and tolerability of single dose semaglutide 0.5 mg; assay type: in vivo, human; conditions: single SC 0.5 mg
Summary of the method: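 Single 0.5 mg subcutaneous injection into the thigh by pen. ESRD subjects were dosed 1–24 h after haemodialysis, with no dialysis for 48 h after. Monitoring covered AEs, physical exam, ECG, vital signs, plasma glucose and clinical labs (biochemistry, haematology, urinalysis). TEAEs counted from dosing day to follow-up +14 days (~5 weeks). Hypoglycaemia: major = unable to self-treat; minor = self-treated with glucose <3.1 mmol/L. Descriptive statistics.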

[4] = cited from earlier work
[5] = single dose 10 µg/kg, six subjects
[6] = ESRD vs normal, adjusted for age, sex, log(weight), single SC 0.5 mg
[7] = mild RI vs normal, adjusted for age, sex, log(weight), single SC 0.5 mg
[8] = moderate RI vs normal, adjusted for age, sex, log(weight), single SC 0.5 mg
[9] = severe RI vs normal, adjusted for age, sex, log(weight), single SC 0.5 mg

For `CC[C@H](C)[C@H](NC(=O)[C@H](Cc1ccccc1)NC(=O)[C@H](CCC(=O)O)NC(=O)[C@H](CCCCNC(=O)COCCOCCNC(=O)COCCOCCNC(=O)CC[C@H](NC(=O)CCCCCCCCCCCCCCCCC(=O)O)C(=O)O)NC(=O)[C@H](C)NC(=O)[C@H](C)NC(=O)[C@H](CCC(N)=O)NC(=O)CNC(=O)[C@H](CCC(=O)O)NC(=O)[C@H](CC(C)C)NC(=O)[C@H](Cc1ccc(O)cc1)NC(=O)[C@H](CO)NC(=O)[C@H](CO)NC(=O)[C@@H](NC(=O)[C@H](CC(=O)O)NC(=O)[C@H](CO)NC(=O)[C@@H](NC(=O)[C@H](Cc1ccccc1)NC(=O)[C@@H](NC(=O)CNC(=O)[C@H](CCC(=O)O)NC(=O)C(C)(C)NC(=O)[C@@H](N)Cc1cnc[nH]1)[C@@H](C)O)[C@@H](C)O)C(C)C)C(=O)N[C@@H](C)C(=O)N[C@@H](Cc1c[nH]c2ccccc12)C(=O)N[C@@H](CC(C)C)C(=O)N[C@H](C(=O)N[C@@H](CCCNC(=N)N)C(=O)NCC(=O)N[C@@H](CCCNC(=N)N)C(=O)NCC(=O)O)C(C)C` [semaglutide, Semaglutide], the “tolerability as starting dose” value ([1]; single dose 10 µg/kg (0.7–1.2 mg), six subjects (three severe RI, three ESRD)) was “not considered a tolerable starting dose”, the “minor or symptoms-only hypoglycemia” value [1, 5] was “three experienced minor or symptoms-only hypoglycemia” and the “significant nausea and/or vomiting” value [1, 5] was “five experienced significant nausea and/or vomiting”. The “AUC48 ratio (ESRD group/normal renal function group), adjusted” value ([2]; 0–48 h, without hemodialysis, adjusted for age, sex, body weight, (90% CI)) was 0.81, the “AUC48–96 ratio (ESRD group/normal renal function group), adjusted” value ([2]; 48–96 h, with hemodialysis, adjusted for age, sex, body weight, (90% CI)) was 0.93 and the “effect of hemodialysis on pharmacokinetics” value ([2]; ESRD group, AUC48 vs AUC48–96 ratios) was “hemodialysis did not appear to affect the pharmacokinetics”. For the same compound, the “AUC∞ estimated ratio (95% CI)” value ([2]; ESRD vs normal renal function, single SC 0.5 mg) was 0.99 (0.82–1.19), the “AUC∞ estimated ratio (95% CI), adjusted analysis” value [2, 6] was 1.10 (0.94–1.28) and the “C max estimated ratio (90% CI), adjusted analysis” value [2, 6] was 0.82 (0.66–1.01). The “C max estimated ratio (90% CI)” value ([2]; ESRD vs normal, single SC 0.5 mg) was 0.72 (0.57–0.91), the “t ½” value ([2]; ESRD, single SC 0.5 mg, n=9) was 243 (19)^b h and the “C max lower in subjects with RI than in subjects with normal renal function” value ([2]; all RI groups, adjusted for age, sex, log(weight), single SC 0.5 mg) was 10–20%. For the same compound, the “AUC∞ estimated ratio (95% CI)” value ([2]; mild RI vs normal renal function, single SC 0.5 mg) was 1.01 (0.83–1.21), the “AUC∞ estimated ratio (95% CI), adjusted analysis” value [2, 7] was 0.99 (0.85–1.16) and the “C max estimated ratio (90% CI), adjusted analysis” value [2, 7] was 0.90 (0.73–1.11). The “C max estimated ratio (90% CI)” value ([2]; mild RI vs normal, single SC 0.5 mg) was 0.95 (0.76–1.20), the “t ½” value ([2]; mild RI, single SC 0.5 mg, n=9) was 169 (14)^b h and the “mean C max across the other groups” value ([2]; mild, moderate and severe RI groups, single SC 0.5 mg) was 9.0 to 9.8 nM. The “AUC∞ estimated ratio (95% CI)” value ([2]; moderate RI vs normal renal function, single SC 0.5 mg) was 1.15 (0.96–1.38), the “AUC∞ estimated ratio (95% CI), adjusted analysis” value [2, 8] was 1.07 (0.91–1.27) and the “C max estimated ratio (90% CI), adjusted analysis” value [2, 8] was 0.79 (0.64–0.99). For the same compound, the “C max estimated ratio (90% CI)” value ([2]; moderate RI vs normal, single SC 0.5 mg) was 0.88 (0.70–1.10), the “t ½” value ([2]; moderate RI, single SC 0.5 mg, n=10) was 201 (14)^c h and the “t max range across the groups” value ([2]; range of group medians, single SC 0.5 mg) was 24 to 51 h. The “AUC∞ estimated ratio (95% CI)” value ([2]; severe RI vs normal renal function, single SC 0.5 mg) was 1.22 (1.02–1.47), the “AUC∞ estimated ratio (95% CI), adjusted analysis” value [2, 9] was 1.13 (0.97–1.32) and the “C max estimated ratio (90% CI), adjusted analysis” value [2, 9] was 0.86 (0.70–1.06). For the same compound, the “C max estimated ratio (90% CI)” value ([2]; severe RI vs normal, single SC 0.5 mg) was 0.95 (0.75–1.19), the increase in exposure ([2]; subjects with CLCR 10 mL/min versus CLCR 90 mL/min, from slope −0.06) was 14% and the “vital signs, electrocardiogram, physical examinations, clinical laboratory assessments” value ([3]; all groups) was “No clinically significant values or appreciable changes”. The “serious or severe TEAEs” value ([3]; all groups, n=56) was “none were serious or severe”, the minor hypoglycemia ([3]; moderate RI and ESRD groups) was “one subject with moderate RI and one with ESRD experienced minor hypoglycemia” and the symptoms-only hypoglycemia ([3]; moderate RI group) was “two subjects in the moderate RI group experienced symptoms-only hypoglycemia”. The major hypoglycemic events ([3]; one subject with severe RI without type 2 diabetes) was “two major hypoglycemic events” and the “t ½ in humans” value [4] was “approximately 1 week”.
